Assay results reported in ChEMBL document CHEMBL1145835, “Novel potent 5-HT(1F) receptor agonists: structure-activity studies of a series of substituted N-[3-(1-methyl-4-piperidinyl)-1H-pyrrolo[3,2-b]pyridin-5-yl]amides” (J Med Chem, 2003).

Key:
[1] = biological target: 5-hydroxytryptamine receptor 4 (Homo sapiens, UniProt Q13639); experiment: In vitro binding affinity by radioligand binding assay using cell line expressing human 5-hydroxytryptamine 4 receptor
[2] = biological target: 5-hydroxytryptamine receptor 6 (Homo sapiens, UniProt P50406); experiment: In vitro binding affinity by radioligand binding assay using cell line expressing human 5-hydroxytryptamine 6 receptor
Chain of 5-hydroxytryptamine receptor 6 (P50406 whole entry): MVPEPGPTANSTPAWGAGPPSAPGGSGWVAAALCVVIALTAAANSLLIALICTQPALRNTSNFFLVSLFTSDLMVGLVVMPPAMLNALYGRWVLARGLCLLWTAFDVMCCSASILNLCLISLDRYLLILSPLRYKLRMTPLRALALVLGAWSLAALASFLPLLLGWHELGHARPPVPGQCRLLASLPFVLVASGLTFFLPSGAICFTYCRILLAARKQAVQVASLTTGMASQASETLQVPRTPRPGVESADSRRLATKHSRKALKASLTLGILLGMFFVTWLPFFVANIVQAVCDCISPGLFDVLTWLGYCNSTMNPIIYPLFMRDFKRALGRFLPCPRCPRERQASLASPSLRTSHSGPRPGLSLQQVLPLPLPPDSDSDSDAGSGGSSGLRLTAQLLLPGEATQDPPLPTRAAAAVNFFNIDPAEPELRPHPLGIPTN

[3] = biological target: 5-hydroxytryptamine receptor 2A (Homo sapiens, UniProt P28223); experiment: In vitro binding affinity by radioligand binding assay using cell line expressing human 5-hydroxytryptamine 2A receptor
Chain of 5-hydroxytryptamine receptor 2A (P28223 whole entry): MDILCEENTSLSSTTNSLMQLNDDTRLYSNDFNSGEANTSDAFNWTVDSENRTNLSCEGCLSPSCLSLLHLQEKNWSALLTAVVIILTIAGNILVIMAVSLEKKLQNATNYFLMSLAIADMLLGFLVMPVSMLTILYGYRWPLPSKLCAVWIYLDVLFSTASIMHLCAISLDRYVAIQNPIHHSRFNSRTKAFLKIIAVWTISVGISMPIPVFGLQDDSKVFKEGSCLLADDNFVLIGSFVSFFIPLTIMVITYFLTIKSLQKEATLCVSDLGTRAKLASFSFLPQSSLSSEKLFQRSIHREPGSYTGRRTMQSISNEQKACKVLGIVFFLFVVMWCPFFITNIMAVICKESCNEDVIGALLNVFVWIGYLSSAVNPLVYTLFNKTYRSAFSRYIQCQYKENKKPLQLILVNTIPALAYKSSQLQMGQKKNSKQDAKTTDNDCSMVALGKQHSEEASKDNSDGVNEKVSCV

Cavia porcellus [4] = experiment: In vivo efficacy in neurogenic plasma protein extravasation screen using guinea pig neurogenic PPE assay (1 ng/kg, po) at 1 hr postdose; format: functional
Outline: (§1)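 Guinea pig neurogenic dural PPE screen. Single oral dose of 1 ng/kg, then unilateral trigeminal ganglion stimulation with Evan's blue-labelled plasma protein leakage. Read-out is the fluorescence ratio of stimulated to unstimulated dura at 1 h or 24 h postdose. A ratio near 1 means full efficacy; near 1.8 means ineffective.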

Cavia porcellus [5] = experiment: In vivo efficacy in neurogenic plasma protein extravasation screen using guinea pig neurogenic PPE assay (1 ng/kg, po) at 24 hr postdose; format: functional; outline: as §1
Oryctolagus cuniculus [6] = species: Oryctolagus cuniculus; experiment: In vitro contractile response in rabbit saphenous vein; format: functional
Outline: (§2)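 Rabbit saphenous vein rings. Maximal contraction is expressed as % of the contraction induced by KCl (67 mM), with the concentration giving the maximal response recorded. Means (SEM) of three to seven determinations.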

[7] = biological target: T1, 5-hydroxytryptamine receptor 1A (Homo sapiens, UniProt P08908); experiment: In vitro binding affinity by radioligand binding assay using cell line expressing human 5-hydroxytryptamine 1A receptor
T1 sequence (P08908 whole entry): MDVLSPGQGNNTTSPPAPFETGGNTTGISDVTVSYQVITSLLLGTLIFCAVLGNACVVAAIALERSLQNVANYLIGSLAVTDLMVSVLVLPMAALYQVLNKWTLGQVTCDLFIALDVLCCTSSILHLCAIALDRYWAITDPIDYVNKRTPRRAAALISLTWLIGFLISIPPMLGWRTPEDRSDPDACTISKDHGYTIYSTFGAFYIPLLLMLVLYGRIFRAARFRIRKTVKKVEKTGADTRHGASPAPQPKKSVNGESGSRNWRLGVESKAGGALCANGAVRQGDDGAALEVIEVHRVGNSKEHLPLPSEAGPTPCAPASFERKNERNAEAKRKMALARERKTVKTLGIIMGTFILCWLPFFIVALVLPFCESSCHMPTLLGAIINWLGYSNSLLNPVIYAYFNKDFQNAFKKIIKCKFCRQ
Outline: (§3)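 Ki (nM) from radioligand binding on cell lines each expressing one human serotonin receptor subtype. Values are means of at least three determinations with SEM. ND: Ki not determined, when a 10⁻⁷ M test ligand gave <50% displacement of radioligand.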

[8] = biological target: T2, 5-hydroxytryptamine receptor 1F (Homo sapiens, UniProt P30939); experiment: In vitro effective concentration for stimulation of [35S]GTP-gamma-S, binding in mouse LM(tk-)cells expressing the human 5-hydroxytryptamine 1F receptor; format: functional
T2 sequence (P30939 whole entry): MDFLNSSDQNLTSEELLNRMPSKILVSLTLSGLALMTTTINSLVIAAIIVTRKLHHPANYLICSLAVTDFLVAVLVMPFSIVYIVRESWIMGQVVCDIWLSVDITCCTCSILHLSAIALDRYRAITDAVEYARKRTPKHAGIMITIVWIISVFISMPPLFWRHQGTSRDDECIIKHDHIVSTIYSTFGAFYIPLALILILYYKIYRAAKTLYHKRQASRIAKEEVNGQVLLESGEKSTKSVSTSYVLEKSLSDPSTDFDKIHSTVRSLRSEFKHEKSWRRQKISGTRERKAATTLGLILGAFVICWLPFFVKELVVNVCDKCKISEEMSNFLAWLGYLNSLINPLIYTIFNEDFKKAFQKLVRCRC

[9] = biological target: T2, 5-hydroxytryptamine receptor 1F; experiment: In vitro binding affinity was determined by radioligand binding assay using cell line expressing human 5-hydroxytryptamine 1F receptor; outline: as §3
[10] = biological target: 5-hydroxytryptamine receptor 1E (Homo sapiens, UniProt P28566); experiment: In vitro binding affinity by radioligand binding assay using cell line expressing human 5-hydroxytryptamine 1E receptor
Chain of 5-hydroxytryptamine receptor 1E (P28566 whole entry): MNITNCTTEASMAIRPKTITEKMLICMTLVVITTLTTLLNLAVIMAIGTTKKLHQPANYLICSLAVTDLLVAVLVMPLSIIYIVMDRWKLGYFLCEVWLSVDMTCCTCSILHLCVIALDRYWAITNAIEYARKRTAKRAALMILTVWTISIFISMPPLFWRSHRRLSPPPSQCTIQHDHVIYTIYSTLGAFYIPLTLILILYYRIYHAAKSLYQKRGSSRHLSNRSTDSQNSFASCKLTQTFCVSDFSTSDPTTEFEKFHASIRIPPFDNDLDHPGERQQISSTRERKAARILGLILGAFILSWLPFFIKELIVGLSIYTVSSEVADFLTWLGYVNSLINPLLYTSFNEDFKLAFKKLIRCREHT

[11] = biological target: 5-hydroxytryptamine receptor 1B (Homo sapiens, UniProt P28222); experiment: In vitro binding affinity by radioligand binding assay using cell line expressing human 5-hydroxytryptamine 1B receptor
Chain of 5-hydroxytryptamine receptor 1B (P28222 whole entry): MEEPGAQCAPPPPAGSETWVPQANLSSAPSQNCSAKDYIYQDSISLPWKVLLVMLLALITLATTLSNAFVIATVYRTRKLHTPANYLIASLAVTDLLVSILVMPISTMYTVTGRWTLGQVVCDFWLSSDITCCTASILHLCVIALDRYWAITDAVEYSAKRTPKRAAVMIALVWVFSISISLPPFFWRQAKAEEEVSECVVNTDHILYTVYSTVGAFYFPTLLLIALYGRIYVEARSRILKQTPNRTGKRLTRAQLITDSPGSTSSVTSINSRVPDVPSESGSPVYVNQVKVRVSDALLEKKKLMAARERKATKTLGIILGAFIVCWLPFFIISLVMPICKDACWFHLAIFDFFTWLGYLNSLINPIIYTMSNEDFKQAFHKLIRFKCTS
Outline: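 Ki (nM) from radioligand binding on cell lines each expressing one human serotonin receptor subtype. Values are means of at least three determinations with SEM.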

[12] = biological target: T3, 5-hydroxytryptamine receptor 1F (Homo sapiens) (UniProt P30939); experiment: Maximum stimulation of [35S]GTP-gamma-S, binding expressed relative to the maximal effect of 5-hydroxytryptamine […]; format: functional
T3 sequence (whole entry): T2 sequence (P30939 whole entry)

[13] = biological target: 5-hydroxytryptamine receptor 2B (Homo sapiens, UniProt P41595); experiment: In vitro binding affinity by radioligand binding assay using cell line expressing human 5-hydroxytryptamine 2B receptor
Chain of 5-hydroxytryptamine receptor 2B (P41595 whole entry): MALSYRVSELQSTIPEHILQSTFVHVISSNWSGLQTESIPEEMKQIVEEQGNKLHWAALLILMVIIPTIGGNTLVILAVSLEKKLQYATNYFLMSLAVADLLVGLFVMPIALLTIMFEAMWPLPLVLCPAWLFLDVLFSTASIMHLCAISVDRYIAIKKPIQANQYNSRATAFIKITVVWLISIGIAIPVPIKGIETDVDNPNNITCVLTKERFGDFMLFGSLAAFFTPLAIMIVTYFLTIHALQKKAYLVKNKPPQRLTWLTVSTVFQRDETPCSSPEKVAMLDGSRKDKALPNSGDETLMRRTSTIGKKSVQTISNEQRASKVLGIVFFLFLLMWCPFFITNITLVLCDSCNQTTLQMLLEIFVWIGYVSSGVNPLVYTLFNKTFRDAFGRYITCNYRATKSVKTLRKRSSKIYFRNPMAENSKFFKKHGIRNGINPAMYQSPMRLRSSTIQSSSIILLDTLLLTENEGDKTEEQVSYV

[14] = biological target: 5-hydroxytryptamine receptor 1D (Homo sapiens, UniProt P28221); experiment: In vitro binding affinity by radioligand binding assay using cell line expressing human 5-hydroxytryptamine 1D receptor; outline: as §3
Chain of 5-hydroxytryptamine receptor 1D (P28221 whole entry): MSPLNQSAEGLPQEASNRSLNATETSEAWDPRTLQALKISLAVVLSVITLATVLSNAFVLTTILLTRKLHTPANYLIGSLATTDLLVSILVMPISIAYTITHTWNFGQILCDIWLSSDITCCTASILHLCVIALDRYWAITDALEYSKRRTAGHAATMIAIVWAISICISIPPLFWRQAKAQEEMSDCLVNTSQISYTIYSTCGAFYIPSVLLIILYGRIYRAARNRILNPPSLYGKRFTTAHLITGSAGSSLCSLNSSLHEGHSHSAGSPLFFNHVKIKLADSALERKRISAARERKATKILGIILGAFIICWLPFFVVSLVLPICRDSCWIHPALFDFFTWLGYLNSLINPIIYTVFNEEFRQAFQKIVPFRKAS

[15] = biological target: T4, 5-hydroxytryptamine receptor 2C (Homo sapiens, UniProt P28335); experiment: In vitro binding affinity by radioligand binding assay using cell line expressing human 5-hydroxytryptamine 2C receptor
T4 sequence (P28335 whole entry): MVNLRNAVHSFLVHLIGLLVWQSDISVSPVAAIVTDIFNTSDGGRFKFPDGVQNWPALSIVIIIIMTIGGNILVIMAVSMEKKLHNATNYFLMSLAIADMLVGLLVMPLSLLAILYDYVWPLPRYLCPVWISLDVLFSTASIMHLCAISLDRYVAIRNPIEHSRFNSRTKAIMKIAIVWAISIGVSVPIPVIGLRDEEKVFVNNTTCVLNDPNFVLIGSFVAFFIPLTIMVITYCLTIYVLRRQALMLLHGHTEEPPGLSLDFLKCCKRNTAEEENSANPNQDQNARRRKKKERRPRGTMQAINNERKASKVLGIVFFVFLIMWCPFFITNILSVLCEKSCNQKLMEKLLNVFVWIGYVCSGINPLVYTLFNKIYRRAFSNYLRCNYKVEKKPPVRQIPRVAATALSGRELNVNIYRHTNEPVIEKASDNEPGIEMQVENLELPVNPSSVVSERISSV

Oryctolagus cuniculus [16] = species: Oryctolagus cuniculus; experiment: In vitro concentration of maximum contractile response in rabbit saphenous vein; format: functional; outline: as §2
[17] = biological target: T2, 5-hydroxytryptamine receptor 1F; experiment: In vitro effective concentration for stimulation of [35S]GTP-gamma-S, binding in mouse LM(tk-)cells expressing the human 5-HT1F receptor; format: functional
[18] = biological target: 5-hydroxytryptamine receptor 7 (Homo sapiens, UniProt P34969); experiment: In vitro binding affinity by radioligand binding assay using cell line expressing human 5-hydroxytryptamine 7 receptor
Chain of 5-hydroxytryptamine receptor 7 (P34969 whole entry): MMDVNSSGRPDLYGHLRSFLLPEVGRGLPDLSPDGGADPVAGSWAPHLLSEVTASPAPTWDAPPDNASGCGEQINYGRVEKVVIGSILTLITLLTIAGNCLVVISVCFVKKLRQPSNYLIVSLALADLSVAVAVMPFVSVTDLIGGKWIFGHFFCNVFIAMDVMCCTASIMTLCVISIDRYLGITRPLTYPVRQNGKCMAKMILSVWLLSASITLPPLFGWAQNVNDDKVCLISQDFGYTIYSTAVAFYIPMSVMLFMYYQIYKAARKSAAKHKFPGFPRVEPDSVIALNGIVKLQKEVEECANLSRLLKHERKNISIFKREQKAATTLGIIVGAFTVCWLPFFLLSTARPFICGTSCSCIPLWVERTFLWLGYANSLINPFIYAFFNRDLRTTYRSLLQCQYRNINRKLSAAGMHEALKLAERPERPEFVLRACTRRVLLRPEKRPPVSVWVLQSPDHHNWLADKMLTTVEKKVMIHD

Chain of 5-hydroxytryptamine receptor 4 (Q13639 whole entry): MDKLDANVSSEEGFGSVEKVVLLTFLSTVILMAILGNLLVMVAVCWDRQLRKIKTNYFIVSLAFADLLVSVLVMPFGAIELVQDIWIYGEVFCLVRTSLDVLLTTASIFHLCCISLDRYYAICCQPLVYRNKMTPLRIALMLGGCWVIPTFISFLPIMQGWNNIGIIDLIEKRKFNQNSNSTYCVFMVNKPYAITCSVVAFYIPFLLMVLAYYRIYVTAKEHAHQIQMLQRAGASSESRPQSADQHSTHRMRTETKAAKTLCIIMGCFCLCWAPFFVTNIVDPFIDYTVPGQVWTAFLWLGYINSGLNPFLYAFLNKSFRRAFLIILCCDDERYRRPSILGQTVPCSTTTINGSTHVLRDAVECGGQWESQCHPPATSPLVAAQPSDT

Row | SMILES | Ki [1] [nM] | Ki [2] [nM] | Ki [3] [nM] | Efficacy (Cavia porcellus [4]) | Efficacy (Cavia porcellus [5]) | Response (Oryctolagus cuniculus [6]) [%] | Ki [7] [nM] | EC50 [8] [nM] | Ki [9] [nM] | Ki [10] [nM] | Ki [11] [nM] | Emax [12] [%] | Ki [13] [nM] | Ki [14] [nM] | Ki [15] [nM] | Concentration of max response (Oryctolagus cuniculus [16]) [µM] | EC50 [17] [nM] | Ki [18] [nM]
1 | CCC(=O)Nc1ccc2[nH]cc(C3CCN(C)CC3)c2n1 | 2400 | 1120 | 3400 | 1.2 | 1 | 3 | 1000 | 32 | 5.5 | 770 | 720 | 88 | > 10000 | 730 | 310 | – | – | –
2 | CN1CCC(c2c[nH]c3ccc(NC(=O)c4ccc(C#N)cc4)nc23)CC1 | – | – | – | 1.5 | – | 1.1 | 31 | – | 7.2 | – | 310 | – | – | 380 | – | 30 | – | –
3 | CC(=O)Nc1ccc2[nH]cc(C3CCN(C)CC3)c2n1 | – | – | – | 1 | 1.1 | 5.7 | 620 | – | 5 | – | 270 | 98 | – | 250 | – | 30 | 36 | –
4 | CN1CCC(c2c[nH]c3ccc(NC(=O)c4ccc(F)cc4)nc23)CC1 | 4000 | > 10000 | 4800 | – | – | 16 | 56 | – | 7.6 | 660 | 1200 | – | > 10000 | 730 | 1900 | – | – | > 5000
